The values that follow come from ChEMBL document CHEMBL4842338, “System-oriented optimization of multi-target 2,6-diaminopurine derivatives: Easily accessible broad-spectrum antivirals active against flaviviruses, influenza virus and SARS-CoV-2” (Eur J Med Chem, 2021).

One data set deals with dengue virus type 2. Nature of the data set: Antiviral activity against Dengue virus serotype 2 New Guinea C infected in pre-seeded Huh-7 cells assessed as inhibition of viral replication incubated for 72 hrs by immunodetection based secondary yield reduction assay. In kind it is functional, organism-based. Conditions: Dengue virus, New Guinea C, Huh-7, 72 h; read-out: IC50.

Data set [1] is described as follows: Selectivity index, ratio of CC50 for human Huh-7 cells to IC50 for Zika virus H/PF/2013 infected in pre-seeded Huh-7 cells assessed as inhibition of viral replication incubated for 72 hrs by immunodetection based direct yield reduction assay. It is filed as toxicity, cell-based. The following applies: read-out: Selectivity Index. An outline of the steps: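 Direct yield reduction in Huh7 cells (7000/well), infected with 50 TCID₅₀ of DENV or ZIKV, or 25 TCID₅₀ of WNV. Adsorption 1 h at 37 °C, then virus removed and serial compound dilutions added. Incubated 72 h (DENV, ZIKV) or 48 h (WNV). Viral antigen immunodetected on the monolayer. IC₅₀ by non-linear regression, mean of three experiments. SI = CC₅₀ (Huh7, CellTiter-Glo luminescence)/IC₅₀.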

The nature of data set [2]: Selectivity index, ratio of CC50 for human Huh-7 cells to IC50 for Zika virus H/PF/2013 infected in pre-seeded Huh-7 cells assessed as inhibition of viral replication incubated for 72 hrs by immunodetection based plaque reduction assay. In kind it is toxicity, cell-based. Conditions: read-out: Selectivity Index.
For data set [3], the system named is Influenza A virus. The data set is described as follows: Antiviral activity against Influenza A Puerto Rico/8/34/H1N1 infected in human A549 cells assessed as inhibition of hemagglutinin expression at 20 uM treated post viral infection for 24 hrs followed by infection of fresh cell monolayer of A549 cells with supernatant for 24 hrs by In-cell western assay. In kind it is functional. Conditions: A/Puerto Rico/8/1934(H1N1). A digest of the protocol:
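A549 cells infected with PR8 H1N1 and given 20 μM compound: 2 h before infection (PRE), 1 h during adsorption (DUR), or 24 h after adsorption (POST); supernatants used to infect fresh monolayers for 24 h; anti-HA in-cell western; RFU as % of untreated infected; 3 replicates from two experiments.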

Data set [4] concerns Influenza A virus. Nature of the data set: Antiviral activity against Influenza A Puerto Rico/8/34/H1N1 infected in human A549 cells assessed as reduction in viral protein expression at 20 uM treated for 24 hrs pdp viral adsorption followed by staining with anti-Flu antibody observed at 24 hrs post infection by In-cell western assay. It is filed as functional, organism-based. Conditions: A/Puerto Rico/8/1934(H1N1).

Data set [5] has as its system Influenza A virus. The data set is described as follows: Antiviral activity against Influenza A/California/04/2009H1N1 infected in human A549 cells assessed as reduction in viral protein expression at 20 uM pretreated for 2 hrs followed by staining with anti-Flu antibody observed at 24 hrs post infection by In-cell western assay. It is filed as functional, organism-based.

Data set [6] has as its system Influenza A virus. Nature of the data set: Antiviral activity against Influenza A virus (A/parrot/Ulster/73(H7N1)) infected in human A549 cells assessed as reduction in viral protein expression at 20 uM treated for 1 hr during viral adsorption followed by staining with anti-Flu antibody observed at 24 hrs post infection by In-cell western assay. It is filed as functional, organism-based.

Data set [7] concerns Influenza A virus. Nature of the data set: Antiviral activity against Influenza A virus (A/parrot/Ulster/73(H7N1)) infected in human A549 cells assessed as reduction in viral protein expression at 20 uM treated for 24 hrs, pdp viral adsorption followed by staining with anti-Flu antibody observed at 24 hrs post infection by In-cell western assay. It is filed as functional, organism-based.

Data set [8] in a line: Selectivity index, ratio of CC50 for African green monkey Vero E6 cells infected with SARS-COV-2 to IC50 for SARS-COV 2 infected in monkey Vero E6 cells. It is filed as toxicity, cell-based, Vero C1008. The following applies: read-out: Selectivity Index.
For data set [9], the system named is SARS-CoV-2. Nature of the data set: Antiviral activity against SARS-COV 2 infected in human Calu-3 cells assessed as inhibition of viral replication at MOI of 0.01 followed by removal of test compound after cell virus adsorption incubated for 72 hrs by ENTRY-DYRA method. In kind it is functional, organism-based. Conditions: Severe acute respiratory syndrome coronavirus 2, Calu-3, 72 h.

Data set [10] concerns SARS-CoV-2. Nature of the data set: Antiviral activity against SARS-COV 2 infected in quadruplicate Vero E6 cells with DYRA supernatant assessed as reduction in viral replication at 20 uM. In kind it is functional. Conditions: Severe acute respiratory syndrome coronavirus 2, Vero C1008.
The nature of data set [11]: Inhibition of Dengue virus 2 […] RNA dependent RNA polymerase incubated for 10 mins by picogreen staining based fluorescent analysis (Rvb= 0.27+/-0.03 uM). Also noted: species or system dengue virus type 2.
The nature of data set [12]: Inhibition of full length Dengue virus 2 NS5 RNA dependent RNA polymerase incubated for 10 mins by picogreen staining based fluorescent analysis (Rvb= 0.32+/-0.05 uM). On the set-up: species or system dengue virus type 2.
Data set [13] can be described thus: Inhibition of DENV NS5-MTase domain using GpppA2'OMe-RNA74 as a substrate incubated for 30 mins by filter binding assay. On the set-up: species or system dengue virus type 2. Conditions: read-out: IC50. A digest of the protocol:
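MTase (1 μM) incubated with increasing inhibitor in 40 mM Tris-HCl pH 7.5, 5 mM DTT, 10 μM AdoMet ([3H]-labelled), 0.5 μM GpppA2′OMe-RNA74 substrate, 30 °C for 30 min; stopped in ice-cold 100 μM AdoHcy; DEAE filter binding, scintillation counting.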

Data set [14] relates to Huh-7. Nature of the data set: Effect on formation of DENV replication complex in human Huh-7 cells assessed as reduction in expression of NS5 at 50 uM measured after 8 to 24 hrs by DAPI staining based confocal microscopy analysis. It is filed as functional, cell-based. The following applies: time 8-24 hrs. An outline of the steps: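 Huh-7 cells (1 × 10⁴) on coverslips infected with DENV-2 (MOI 0.05), treated (100 or 50 μM as listed), fixed in 4% paraformaldehyde at 8, 12, 16, 24 h; anti-NS3/anti-NS5 with Alexa 488/568 secondaries, DAPI; confocal, 5 random fields at 40×; % positive cells; 2-way ANOVA with Dunnett.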

The test system of data set [15] is Huh-7. Nature of the data set: Effect on formation of DENV replication complex in human Huh-7 cells assessed as reduction NS3:NS5 colocalization into nucleus at 50 uM measured after 16 to 24 hrs by DAPI staining based confocal microscopy analysis. It is filed as functional, cell-based. Conditions: time 16-24 hrs. A digest of the protocol: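 DENV-2-infected Huh-7 cells (MOI 0.05) treated at 50 μM, fixed at 8–24 h, stained for NS3/NS5; confocal colocalization by Manders coefficients with Costes P ≥95% as signal; versus untreated control; repeated at least twice.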

Data set [16] deals with Abl (Tyrosine-protein kinase ABL1) (Homo sapiens, UniProt P00519). Nature of the data set: Inhibition of human recombinant N terminal His6 tagged Abl (27 to end residue) assessed as residual activity at 5 uM using KKGEAIYAADFA-NH2 as a substrate in the presence of NP-40 incubated for 10 mins by scintillation counting analysis relative to control. Conditions: probe KKGEAIYAADFA-NH2, read-out: Activity. An outline of the steps:
(§1)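 Compounds at fixed 5 μM; 10–50 ng kinase, substrate and NP-40/BSA per supplementary table, 10 μL at 30 °C for 10 min in low-binding tubes. Reactions spotted on filter, dried, scintillation counted. Mean ± SD of two independent experiments.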

Data set [17] addresses Fyn (Tyrosine-protein kinase Fyn) (Homo sapiens, UniProt P06241). Nature of the data set: Inhibition of human recombinant N terminal His6 tagged full length Fyn assessed as residual activity at 5 uM using […] as a substrate in the presence of NP-40 incubated for 10 mins by scintillation counting analysis relative to control. Conditions: probe […], read-out: Activity. A digest of the protocol:
as §1

Structures are written as SMILES. Activity calls are given as the source filed them. The calls are words filed in the database; no cut-off is given here. Bounds are passed on as bounds.

Abl (Tyrosine-protein kinase ABL1), sequence (P00519 whole entry): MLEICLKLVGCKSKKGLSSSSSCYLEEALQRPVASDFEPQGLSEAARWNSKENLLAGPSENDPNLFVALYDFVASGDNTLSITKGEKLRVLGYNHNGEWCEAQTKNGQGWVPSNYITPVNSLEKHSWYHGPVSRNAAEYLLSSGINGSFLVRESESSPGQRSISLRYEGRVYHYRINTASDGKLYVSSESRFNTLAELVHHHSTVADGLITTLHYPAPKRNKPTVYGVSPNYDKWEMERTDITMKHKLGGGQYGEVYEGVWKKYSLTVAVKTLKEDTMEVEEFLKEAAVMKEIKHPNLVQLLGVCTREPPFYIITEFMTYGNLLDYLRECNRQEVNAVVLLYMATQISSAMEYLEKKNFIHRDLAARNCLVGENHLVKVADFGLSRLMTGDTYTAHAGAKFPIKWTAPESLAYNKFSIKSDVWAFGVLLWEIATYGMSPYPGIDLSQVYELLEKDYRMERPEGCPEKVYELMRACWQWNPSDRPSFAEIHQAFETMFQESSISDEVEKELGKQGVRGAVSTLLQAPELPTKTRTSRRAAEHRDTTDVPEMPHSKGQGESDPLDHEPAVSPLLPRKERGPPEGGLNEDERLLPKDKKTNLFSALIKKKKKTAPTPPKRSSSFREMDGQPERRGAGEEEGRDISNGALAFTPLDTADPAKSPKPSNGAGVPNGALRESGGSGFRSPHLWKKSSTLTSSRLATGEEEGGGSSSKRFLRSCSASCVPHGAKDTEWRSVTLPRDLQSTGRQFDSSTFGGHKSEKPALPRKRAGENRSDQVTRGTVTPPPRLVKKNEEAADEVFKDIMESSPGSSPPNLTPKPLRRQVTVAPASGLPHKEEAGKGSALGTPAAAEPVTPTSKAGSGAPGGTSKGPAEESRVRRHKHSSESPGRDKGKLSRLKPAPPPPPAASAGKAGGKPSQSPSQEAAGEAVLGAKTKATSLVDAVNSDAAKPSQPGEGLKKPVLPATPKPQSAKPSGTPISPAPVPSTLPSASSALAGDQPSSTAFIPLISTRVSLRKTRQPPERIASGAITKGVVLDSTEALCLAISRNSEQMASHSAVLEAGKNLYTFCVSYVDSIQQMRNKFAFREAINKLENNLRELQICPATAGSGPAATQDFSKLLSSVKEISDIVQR
Fyn (Tyrosine-protein kinase Fyn), sequence (P06241 whole entry): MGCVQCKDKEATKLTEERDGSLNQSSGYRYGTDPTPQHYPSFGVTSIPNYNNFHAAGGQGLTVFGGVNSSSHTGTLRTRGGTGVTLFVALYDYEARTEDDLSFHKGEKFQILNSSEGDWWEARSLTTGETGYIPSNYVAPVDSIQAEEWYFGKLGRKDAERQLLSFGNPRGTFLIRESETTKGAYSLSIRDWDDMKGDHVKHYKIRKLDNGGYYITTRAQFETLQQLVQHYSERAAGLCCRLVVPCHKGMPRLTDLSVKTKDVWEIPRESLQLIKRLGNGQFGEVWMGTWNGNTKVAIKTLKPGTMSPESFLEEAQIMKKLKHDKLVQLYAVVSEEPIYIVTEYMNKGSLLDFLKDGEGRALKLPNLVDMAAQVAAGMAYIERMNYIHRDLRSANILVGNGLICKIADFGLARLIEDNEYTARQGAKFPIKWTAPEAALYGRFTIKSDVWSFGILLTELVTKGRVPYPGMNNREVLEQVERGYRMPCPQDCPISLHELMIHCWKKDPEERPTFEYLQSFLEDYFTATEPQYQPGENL

As to `FC(F)(F)c1cccc(Nc2nc(NCCOc3ccccc3)nc3[nH]cnc23)c1`, the 50% inhibitory concentration (IC50) (as a rule, the concentration that inhibits the measured activity by half) turned out to be 2.6 µM in the data set on dengue virus type 2; 1.9 µM in the data set with SARS-CoV-2 [9]; 20.8 µM in data set [11]; 43.7 µM in data set [12]; 112 µM in [13]. Moreover, the selectivity ratio at 72 h turned out to be 250 in data set [1] and 400 in data set [2]. Also, the inhibition (usually the percentage by which the read-out fell short of the control) at 20 µM came out at 50% in the data set with Influenza A virus [3] and 91.9% in the data set on SARS-CoV-2 [10]. Also, the Activity entry with Influenza A virus [4], with Influenza A virus [5], in the data set with Influenza A virus [6], with Influenza A virus [7], with Huh-7 [14] and in the data set with Huh-7 [15] was “Active” each time. Also, the selectivity ratio in data set [8] was found to be 4. Moreover, the activity at 10 min, 5 µM is 70% in data set [16] and over 98% in data set [17].
